Assay results from ChEMBL document CHEMBL1255453, “Affinity of ceftaroline and other beta-lactams for penicillin-binding proteins from Staphylococcus aureus and Streptococcus pneumoniae” (Antimicrob Agents Chemother, 2010).
≈ marks a conversion by molar mass, not a printed value.

Assays:
[1] = target: T1, MecA (Staphylococcus aureus, UniProt Q7DHH4); experiment: Binding affinity to methicillin-, vancomycin-resistant, beta-lactamase-positive Staphylococcus aureus 510 PBP2a by competitive binding assay
T1 sequence (Q7DHH4 whole entry): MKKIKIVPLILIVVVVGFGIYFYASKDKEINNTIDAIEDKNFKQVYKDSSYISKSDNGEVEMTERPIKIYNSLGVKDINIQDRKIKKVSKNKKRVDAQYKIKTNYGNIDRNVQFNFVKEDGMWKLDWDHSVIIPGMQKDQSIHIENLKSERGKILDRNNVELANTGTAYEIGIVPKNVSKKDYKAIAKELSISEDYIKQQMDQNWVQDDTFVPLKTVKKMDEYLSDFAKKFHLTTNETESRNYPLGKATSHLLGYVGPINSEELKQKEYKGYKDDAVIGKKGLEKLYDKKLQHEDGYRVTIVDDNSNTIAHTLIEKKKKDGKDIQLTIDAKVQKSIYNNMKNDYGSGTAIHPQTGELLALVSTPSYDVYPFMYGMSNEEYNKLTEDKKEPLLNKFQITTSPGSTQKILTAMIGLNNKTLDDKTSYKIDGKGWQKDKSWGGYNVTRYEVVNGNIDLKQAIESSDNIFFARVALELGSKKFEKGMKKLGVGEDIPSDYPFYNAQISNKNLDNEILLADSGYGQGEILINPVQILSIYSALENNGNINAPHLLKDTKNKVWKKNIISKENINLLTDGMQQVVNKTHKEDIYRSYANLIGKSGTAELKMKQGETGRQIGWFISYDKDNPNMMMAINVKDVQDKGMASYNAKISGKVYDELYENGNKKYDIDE
Procedure, shortened: (§1)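 MRSA grown in brain heart infusion and harvested in exponential phase (OD600 0.3–0.4). Membranes prepared by lysozyme/lysostaphin/DNase, freeze-thaw and sonication, then ultracentrifugation. Membranes preincubated with clavulanic acid 1 mg/ml to saturate PBPs other than PBP2a. Then β-lactam 10 min at 37°C and Bocillin FL 40 μg/ml, 15 min at 37°C. SDS-PAGE fluorescence; IC50 = 50% inhibition of Bocillin FL binding; 3 isolations.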

[2] = Binding affinity to methicillin-resistant, heteroresistant vancomycin-intermediate, beta-lactamase-negative Staphylococcus aureus 873 PBP3 by competitive binding assay
[3] = Binding affinity to methicillin-, linezolid-resistant, vancomycin-intermediate, beta-lactamase-positive Staphylococcus aureus 2149A PBP1 by competitive binding assay
[4] = tested on: Staphylococcus aureus; experiment: Antibacterial activity against methicillin-resistant, heteroresistant vancomycin-intermediate, beta-lactamase-negative Staphylococcus aureus 873 by macrodilution method; format: functional
Procedure, shortened: (§2)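 CLSI broth macrodilution MICs. The S. aureus set is 5 MRSA strains (hVISA, VISA, VRSA) plus 1 MSSA. The S. pneumoniae set is 7 clonally unrelated clinical isolates, categorised by penicillin G against 2006 CLSI M100-S17 criteria (resistant ≥2 μg/ml, susceptible ≤0.06 μg/ml).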

[5] = tested on: Streptococcus pneumoniae; experiment: Antibacterial activity against penicillin-resistant Streptococcus pneumoniae 24 by macrodilution method; format: functional; procedure, shortened: as §2
[6] = Binding affinity to methicillin-, vancomycin-susceptible Staphylococcus aureus ATCC 29213 PBP3 by competitive binding assay
Procedure, shortened: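 MSSA grown in brain heart infusion broth and harvested at OD600 0.3–0.4. Lysed with lysozyme, lysostaphin, DNase I, freeze-thaw and sonication; membranes collected at 100,000 × g. Membranes (100 μg protein) incubated with β-lactam 10 min at 37°C, then Bocillin FL 40 μg/ml, 15 min at 37°C. SDS-PAGE, fluorescence at 520 nm. IC50 is 50% inhibition of Bocillin FL binding; 3 membrane isolations.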

[7] = Binding affinity to methicillin-, vancomycin-resistant, beta-lactamase-positive Staphylococcus aureus 510 PBP4 by competitive binding assay
[8] = target: T1, MecA; experiment: Binding affinity to methicillin-, linezolid-resistant, vancomycin-intermediate, beta-lactamase-positive Staphylococcus aureus 2149A PBP2a by competitive binding assay; procedure, shortened: as §1
[9] = Binding affinity to methicillin-, vancomycin-resistant, beta-lactamase-positive Staphylococcus aureus 510 PBP2 by competitive binding assay
[10] = tested on: Streptococcus pneumoniae; experiment: Antibacterial activity against penicillin-resistant Streptococcus pneumoniae 2688 by macrodilution method; format: functional; procedure, shortened: as §2
[11] = Binding affinity to against methicillin-, daptomycin-resistant, vancomycin-intermediate, beta-lactamase-positive Staphylococcus aureus 25 PBP3 by competitive binding assay
Procedure, shortened: (§3)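 MRSA strain harvested in stationary phase (OD600 >2.00). Membranes prepared by enzymatic lysis, freeze-thaw, sonication and ultracentrifugation, then preincubated with clavulanic acid 1 mg/ml. β-Lactam competition 10 min at 37°C, then Bocillin FL 40 μg/ml, 15 min at 37°C. SDS-PAGE, 520 nm imaging; IC50 = 50% inhibition of Bocillin FL labeling; 3 membrane isolations.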

[12] = tested on: Staphylococcus aureus; experiment: Antibacterial activity against methicillin-, linezolid-resistant, vancomycin-intermediate, beta-lactamase-positive Staphylococcus aureus 2149A by macrodilution method; format: functional; procedure, shortened: as §2
[13] = Binding affinity to methicillin-, linezolid-resistant, vancomycin-intermediate, beta-lactamase-positive Staphylococcus aureus 2149A PBP3 by competitive binding assay
[14] = Binding affinity to methicillin-, linezolid-resistant, vancomycin-intermediate, beta-lactamase-positive Staphylococcus aureus 2149A PBP4 by competitive binding assay
[15] = tested on: Streptococcus pneumoniae; experiment: Antibacterial activity against penicillin-resistant Streptococcus pneumoniae 3413 by macrodilution method; format: functional; procedure, shortened: as §2
[16] = Binding affinity to methicillin-resistant, heteroresistant vancomycin-intermediate, beta-lactamase-negative Staphylococcus aureus 873 PBP1 by competitive binding assay
[17] = Binding affinity to methicillin-resistant, vancomycin-intermediate, beta-lactamase-positive Staphylococcus aureus 1287 PBP3 by competitive binding assay
[18] = Binding affinity to methicillin-resistant, heteroresistant vancomycin-intermediate, beta-lactamase-negative Staphylococcus aureus 873 PBP4 by competitive binding assay
[19] = Binding affinity to methicillin-, vancomycin-resistant, beta-lactamase-positive Staphylococcus aureus 510 PBP1 by competitive binding assay
[20] = Binding affinity to methicillin-, linezolid-resistant, vancomycin-intermediate, beta-lactamase-positive Staphylococcus aureus 2149A PBP2 by competitive binding assay
[21] = Binding affinity to methicillin-resistant, vancomycin-intermediate, beta-lactamase-positive Staphylococcus aureus 1287 PBP2 by competitive binding assay
[22] = Binding affinity to against methicillin-, daptomycin-resistant, vancomycin-intermediate, beta-lactamase-positive Staphylococcus aureus 25 PBP1 by competitive binding assay; procedure, shortened: as §3
[23] = Binding affinity to against methicillin-, daptomycin-resistant, vancomycin-intermediate, beta-lactamase-positive Staphylococcus aureus 25 PBP2 by competitive binding assay; procedure, shortened: as §3
[24] = target: T1, MecA; experiment: Binding affinity to methicillin-resistant, vancomycin-intermediate, beta-lactamase-positive Staphylococcus aureus 1287 PBP2a by competitive binding assay; procedure, shortened: as §1
[25] = Binding affinity to methicillin-resistant, heteroresistant vancomycin-intermediate, beta-lactamase-negative Staphylococcus aureus 873 PBP2 by competitive binding assay
[26] = target: T1, MecA; experiment: Binding affinity to methicillin-resistant, heteroresistant vancomycin-intermediate, beta-lactamase-negative Staphylococcus aureus 873 PBP2a by competitive binding assay; procedure, shortened: as §1

Compound `CO/N=C(\C(=O)N[C@@H]1C(=O)N2C(C(=O)O)=C(COC(C)=O)CS[C@H]12)c1csc(N)n1` [CEFOTAXIME] has an IC50 [1] of 2.2 µM, an IC50 [2] of 0.25 µg/mL (≈ 0.549 µM) and an IC50 [3] of 4 µg/mL (≈ 8.78 µM). For the same compound, the MIC [4] was greater than 64 µg/mL, the MIC [5] was 1 µg/mL (≈ 2.2 µM) and the IC50 [6] was 1 µg/mL (≈ 2.2 µM). For the same compound, the IC50 [7] was greater than 128 µg/mL, the IC50 [8] was greater than 281 µM and the IC50 [9] was 0.25 µg/mL (≈ 0.549 µM). It also gave an MIC [10] of 16 µg/mL (≈ 35.1 µM), an IC50 [11] of 1 µg/mL (≈ 2.2 µM) and an MIC [12] of 32 µg/mL (≈ 70.3 µM). For the same compound, the IC50 [13] was 2 µg/mL (≈ 4.39 µM), the IC50 [14] was greater than 128 µg/mL and the MIC [15] was 2 µg/mL (≈ 4.39 µM). It also gave an IC50 [16] of 2 µg/mL (≈ 4.39 µM), an IC50 [17] of 1 µg/mL (≈ 2.2 µM) and an IC50 [18] greater than 128 µg/mL. It also gave an IC50 [19] of 0.5 µg/mL (≈ 1.1 µM), an IC50 [20] of 1 µg/mL (≈ 2.2 µM) and an IC50 [21] of 1 µg/mL (≈ 2.2 µM). It also gave an IC50 [22] of 16 µg/mL (≈ 35.1 µM), an IC50 [23] of 2 µg/mL (≈ 4.39 µM) and an IC50 [24] of 4.39 µM. The IC50 [25] was 0.5 µg/mL (≈ 1.1 µM) and the IC50 [26] was greater than 281 µM.

With `CO/N=C(\C(=O)N[C@@H]1C(=O)N2C(C(=O)O)=C(CSc3nc(=O)c(O)nn3C)CS[C@H]12)c1csc(N)n1` [CEFTRIAXONE] the IC50 [1] was 1.8 µM, the IC50 [2] was 0.25 µg/mL (≈ 0.451 µM) and the IC50 [3] was 4 µg/mL (≈ 7.21 µM). It also gave an MIC [4] greater than 64 µg/mL, an MIC [5] of 2 µg/mL (≈ 3.61 µM) and an IC50 [6] of 1 µg/mL (≈ 1.8 µM). For the same compound, the IC50 [7] was greater than 128 µg/mL, the IC50 [8] was 3.61 µM and the IC50 [9] was 0.25 µg/mL (≈ 0.451 µM). It also gave an MIC [10] of 8 µg/mL (≈ 14.4 µM), an IC50 [11] of 1 µg/mL (≈ 1.8 µM) and an MIC [12] of 64 µg/mL (≈ 115 µM). For the same compound, the IC50 [13] was 2 µg/mL (≈ 3.61 µM), the IC50 [14] was greater than 128 µg/mL and the MIC [15] was 2 µg/mL (≈ 3.61 µM). It also gave an IC50 [16] of 2 µg/mL (≈ 3.61 µM), an IC50 [17] of 1 µg/mL (≈ 1.8 µM) and an IC50 [18] greater than 128 µg/mL. It also gave an IC50 [19] of 0.5 µg/mL (≈ 0.902 µM), an IC50 [20] of 1 µg/mL (≈ 1.8 µM) and an IC50 [21] of 1 µg/mL (≈ 1.8 µM). The IC50 [22] was 16 µg/mL (≈ 28.9 µM), the IC50 [23] was 2 µg/mL (≈ 3.61 µM) and the IC50 [24] was 3.61 µM. It also gave an IC50 [25] of 0.5 µg/mL (≈ 0.902 µM) and an IC50 [26] greater than 231 µM.

Compound `CC1(C)S[C@@H]2[C@H](NC(=O)Cc3ccccc3)C(=O)N2[C@H]1C(=O)O` [PENICILLIN G] has an IC50 [1] of 191 µM, an IC50 [2] of 0.03 µg/mL (≈ 0.0897 µM) and an IC50 [3] of 2 µg/mL (≈ 5.98 µM). For the same compound, the MIC [4] was 8 µg/mL (≈ 23.9 µM), the MIC [5] was 4 µg/mL (≈ 12 µM) and the IC50 [6] was 1 µg/mL (≈ 2.99 µM). It also gave an IC50 [7] of 64 µg/mL (≈ 191 µM), an IC50 [8] of 5.98 µM and an IC50 [9] of 64 µg/mL (≈ 191 µM). It also gave an MIC [10] of 8 µg/mL (≈ 23.9 µM), an IC50 [11] of 0.5 µg/mL (≈ 1.5 µM) and an MIC [12] of 64 µg/mL (≈ 191 µM). The IC50 [13] was 2 µg/mL (≈ 5.98 µM), the IC50 [14] was greater than 128 µg/mL and the MIC [15] was 4 µg/mL (≈ 12 µM). It also gave an IC50 [16] of 0.5 µg/mL (≈ 1.5 µM), an IC50 [17] of 0.25 µg/mL (≈ 0.748 µM) and an IC50 [18] greater than 128 µg/mL. For the same compound, the IC50 [19] was 128 µg/mL (≈ 383 µM), the IC50 [20] was greater than 128 µg/mL and the IC50 [21] was 4 µg/mL (≈ 12 µM). It also gave an IC50 [22] of 0.5 µg/mL (≈ 1.5 µM), an IC50 [23] of 1 µg/mL (≈ 2.99 µM) and an IC50 [24] of 12 µM. For the same compound, the IC50 [25] was 0.5 µg/mL (≈ 1.5 µM) and the IC50 [26] was 191 µM.
